Experimental data published in ChEMBL document CHEMBL1649151, “Urinary bactericidal activity of Doripenem versus that of levofloxacin in patients with complicated urinary tract infections or pyelonephritis” (Antimicrob Agents Chemother, 2009).
Converted amounts (≈) assume the structure as drawn.

Assays:
Escherichia coli [1] = test: Antimicrobial activity against Escherichia coli 1949821 B-M isolated from patient with pyelonephritis assessed as >3-log reduction in urinary bacterial titer after 24 hrs; type: functional, Urine
Method in brief: (§1)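 Urine was collected on day 3 of i.v. therapy (steady state) over 4-h intervals from infusion start (0–4 to 20–24 h), stored at –80°C and sterile filtered. It was serially diluted twofold (1:0 up to 1:131,072) in the patient's own pre-dose drug-free urine. Microdilution used a final inoculum of 1.0 x 10^6 to 9.5 x 10^6 CFU/ml, incubated 18 h at 37°C in air. 10 µl was subcultured onto 5% blood Columbia agar for 24 h at 37°C. The bactericidal endpoint was >99.9% (>3-log) kill, reported as a reciprocal titer.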

Escherichia coli [2] = test: Antimicrobial activity against Escherichia coli 1135121 isolated from patient with pyelonephritis assessed as >3-log reduction in urinary bacterial titer after 24 hrs; type: functional, Urine
Method in brief: (§2)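 Urine was collected before dosing and on day 3 of i.v. therapy (steady state), in 4-h intervals from infusion start (0–4 to 20–24 h), stored at −80°C and sterile filtered. It was serially diluted twofold (1:0 to 1:131,072) in the patient's drug-free pre-dose urine. Microdilution used an inoculum of 1.0 x 10^6–9.5 x 10^6 CFU/ml, incubated 18 h at 37°C, then subcultured 24 h on blood agar. The endpoint was >99.9% kill, reported as reciprocal titer.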

Proteus mirabilis [3] = test: Antimicrobial activity against Proteus mirabilis 1134841 isolated from patient with pyelonephritis assessed as >3-log reduction in urinary bacterial titer after 24 hrs; type: functional, Urine
Method in brief: (§3)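 Patient urine was collected on day 3 of i.v. therapy (steady state) over 4-h intervals after infusion start, stored at –80°C, and sterile filtered. It was twofold serially diluted (1:0 to 1:131,072) in the patient's own pre-dose drug-free urine, inoculated to 1.0 x 10^6–9.5 x 10^6 CFU/ml, and incubated for 18 h at 37°C. Subcultures were grown on blood agar for 24 h. The UBT is the reciprocal of the highest dilution giving >99.9% kill.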

Enterococcus faecalis [4] = test: Antimicrobial activity against Enterococcus faecalis 1780065 B-B isolated from patient with pyelonephritis assessed as >3-log reduction in urinary bacterial titer after 20 hrs; type: functional, Urine; method in brief: as §2
Escherichia coli [5] = test: Antimicrobial activity against Escherichia coli 1135121 isolated from patient with pyelonephritis assessed as >3-log reduction in urinary bacterial titer after 20 hrs; type: functional, Urine; method in brief: as §2
Escherichia coli [6] = test: Antimicrobial activity against Escherichia coli 1949821 B-M isolated from patient with pyelonephritis assessed as >3-log reduction in urinary bacterial titer after 16 hrs; type: functional, Urine; method in brief: as §1
Staphylococcus aureus = test: Antimicrobial activity against Staphylococcus aureus 1134684 isolated from patient with pyelonephritis assessed as >3-log reduction in urinary bacterial titer after 16 hrs; type: functional, Urine; method in brief: as §3
Escherichia coli [7] = test: Antimicrobial activity against Escherichia coli 1949820 B-N isolated from patient with pyelonephritis assessed as >3-log reduction in urinary bacterial titer after 16 hrs; type: functional, Urine; method in brief: as §1
Pseudomonas aeruginosa [8] = test: Antimicrobial activity against Pseudomonas aeruginosa 1134642 isolated from patient with pyelonephritis assessed as >3-log reduction in urinary bacterial titer after 16 hrs; type: functional, Urine; method in brief: as §3
Escherichia coli [9] = test: Antimicrobial activity against Escherichia coli 1135121 isolated from patient with pyelonephritis assessed as >3-log reduction in urinary bacterial titer after 16 hrs; type: functional, Urine; method in brief: as §2
Escherichia coli [10] = test: Antimicrobial activity against Escherichia coli 1949820 B-N isolated from patient with pyelonephritis assessed as >3-log reduction in urinary bacterial titer after 12 hrs; type: functional, Urine; method in brief: as §1
Proteus mirabilis [11] = test: Antimicrobial activity against Proteus mirabilis 1134841 isolated from patient with pyelonephritis assessed as >3-log reduction in urinary bacterial titer after 12 hrs; type: functional, Urine; method in brief: as §3
Escherichia coli [12] = test: Antimicrobial activity against Escherichia coli 1135121 isolated from patient with pyelonephritis assessed as >3-log reduction in urinary bacterial titer after 12 hrs; type: functional, Urine; method in brief: as §2
Pseudomonas aeruginosa [13] = test: Antimicrobial activity against Pseudomonas aeruginosa […] assessed as >3-log reduction in urinary bacterial titer after 12 hrs; type: functional, Urine; method in brief: as §3
Escherichia coli [14] = test: Antimicrobial activity against Escherichia coli 1949821 B-M isolated from patient with pyelonephritis assessed as >3-log reduction in urinary bacterial titer after 8 hrs; type: functional, Urine; method in brief: as §3
Escherichia coli [15] = test: Antimicrobial activity against Escherichia coli 1949820 B-N isolated from patient with pyelonephritis assessed as >3-log reduction in urinary bacterial titer after 8 hrs; type: functional, Urine; method in brief: as §1
Proteus mirabilis [16] = test: Antimicrobial activity against Proteus mirabilis 1134841 isolated from patient with pyelonephritis assessed as >3-log reduction in urinary bacterial titer after 8 hrs; type: functional, Urine; method in brief: as §3
Escherichia coli [17] = test: Antimicrobial activity against Escherichia coli 1135121 isolated from patient with pyelonephritis assessed as >3-log reduction in urinary bacterial titer after 8 hrs; type: functional, Urine; method in brief: as §2
Escherichia coli [18] = test: Antimicrobial activity against Escherichia coli 1949820 B-N isolated from patient with pyelonephritis assessed as >3-log reduction in urinary bacterial titer after 4 hrs; type: functional, Urine; method in brief: as §1
Escherichia coli [19] = test: Antimicrobial activity against Escherichia coli 1821385 B-C isolated from patient with pyelonephritis assessed as >3-log reduction in urinary bacterial titer after 20 hrs; type: functional, Urine; method in brief: as §1
Escherichia coli [20] = test: Antimicrobial activity against Escherichia coli 2062717 B-P isolated from patient with pyelonephritis assessed as >3-log reduction in urinary bacterial titer after 16 hrs; type: functional, Urine; method in brief: as §3
Escherichia coli [21] = test: Antimicrobial activity against Escherichia coli 1889646 B-F isolated from patient with pyelonephritis assessed as >3-log reduction in urinary bacterial titer after 16 hrs; type: functional, Urine; method in brief: as §1
Escherichia coli [22] = test: Antimicrobial activity against Escherichia coli 1889646 B-F isolated from patient with pyelonephritis assessed as >3-log reduction in urinary bacterial titer after 12 hrs; type: functional, Urine; method in brief: as §1
Escherichia coli [23] = test: Antimicrobial activity against Escherichia coli 1135121 isolated from patient with pyelonephritis assessed as >3-log reduction in urinary bacterial titer after 4 hrs; type: functional, Urine; method in brief: as §2
Proteus mirabilis [24] = test: Antimicrobial activity against Proteus mirabilis 1134841 isolated from patient with pyelonephritis assessed as >3-log reduction in urinary bacterial titer after 4 hrs; type: functional, Urine; method in brief: as §3
Pseudomonas aeruginosa [25] = test: Antimicrobial activity against Pseudomonas aeruginosa […] assessed as >3-log reduction in urinary bacterial titer after 4 hrs; type: functional, Urine; method in brief: as §3
Enterococcus faecalis [26] = test: Antimicrobial activity against Enterococcus faecalis 1780065 B-B isolated from patient with pyelonephritis by Etest; type: functional
Pseudomonas aeruginosa [27] = test: Antimicrobial activity against Pseudomonas aeruginosa 1134642 isolated from patient with pyelonephritis by Etest; type: functional
Pseudomonas aeruginosa [28] = test: Antimicrobial activity against Pseudomonas aeruginosa ATCC 27853 isolated from patient with pyelonephritis by Etest; type: functional
Escherichia coli [29] = test: Antimicrobial activity against Escherichia coli 1949825 B-K isolated from patient with pyelonephritis assessed as >3-log reduction in urinary bacterial titer after 4 hrs; type: functional, Urine; method in brief: as §3
Escherichia coli [30] = test: Antimicrobial activity against Escherichia coli 1949826 B-L isolated from patient with pyelonephritis assessed as >3-log reduction in urinary bacterial titer after 20 hrs; type: functional, Urine; method in brief: as §3
Enterococcus faecalis [31] = test: Antimicrobial activity against Enterococcus faecalis 2215767-10 B-S isolated from patient with pyelonephritis assessed as >3-log reduction in urinary bacterial titer after 16 hrs; type: functional, Urine; method in brief: as §2
Escherichia coli [32] = test: Antimicrobial activity against Escherichia coli 1889647 B-H isolated from patient with pyelonephritis assessed as >3-log reduction in urinary bacterial titer after 8 hrs; type: functional, Urine; method in brief: as §1
Escherichia coli [33] = test: Antimicrobial activity against Escherichia coli 1821386 B-D isolated from patient with pyelonephritis assessed as >3-log reduction in urinary bacterial titer after 8 hrs; type: functional, Urine; method in brief: as §1
Escherichia coli [34] = test: Antimicrobial activity against Escherichia coli 1655646 A-Y isolated from patient with pyelonephritis assessed as >3-log reduction in urinary bacterial titer after 8 hrs; type: functional, Urine; method in brief: as §2

Row | SMILES | Time (Escherichia coli [1]) | urinary bactericidal titer (Escherichia coli [2]) | urinary bactericidal titer (Proteus mirabilis [3]) | urinary bactericidal titer (Enterococcus faecalis [4]) | urinary bactericidal titer (Escherichia coli [5]) | Time (Escherichia coli [6]) | urinary bactericidal titer (Staphylococcus aureus) | Time (Escherichia coli [7]) | urinary bactericidal titer (Pseudomonas aeruginosa [8]) | urinary bactericidal titer (Escherichia coli [9]) | urinary bactericidal titer (Proteus mirabilis [11]) | urinary bactericidal titer (Escherichia coli [12]) | urinary bactericidal titer (Pseudomonas aeruginosa [13]) | urinary bactericidal titer (Escherichia coli [14]) | urinary bactericidal titer (Escherichia coli [15]) | urinary bactericidal titer (Proteus mirabilis [16]) | urinary bactericidal titer (Escherichia coli [17]) | urinary bactericidal titer (Escherichia coli [18]) | urinary bactericidal titer (Escherichia coli [23]) | urinary bactericidal titer (Proteus mirabilis [24]) | also measured
1 | C[C@@H](O)[C@H]1C(=O)N2C(C(=O)O)=C(S[C@@H]3CN[C@H](CNS(N)(=O)=O)C3)[C@H](C)[C@H]12 [DORIPENEM] | 5120 h | 4096 reciprocal titer | 512 reciprocal titer | 256 reciprocal titer | 32800 titer | 8192 h | 4 reciprocal titer | 8192 h | 2048 reciprocal titer | 8192 reciprocal titer | 6140 reciprocal titer | 65500 titer | 3070 reciprocal titer | 12300 titer | 12300 titer | 1024 reciprocal titer | 24600 titer | 32800 titer | 49200 reciprocal titer | 2048 reciprocal titer | urinary bactericidal titer (Escherichia coli [10]): 32800; urinary bactericidal titer (Escherichia coli [19]): 8192 reciprocal titer; urinary bactericidal titer (Escherichia coli [20]): 512 reciprocal titer; urinary bactericidal titer (Escherichia coli [21]): 8192 reciprocal titer; urinary bactericidal titer (Escherichia coli [22]): 32800 reciprocal titer; urinary bactericidal titer (Pseudomonas aeruginosa [25]): 2048 reciprocal titer; MIC (Enterococcus faecalis [26]): 4 µg/mL (≈ 9.51 µM); MIC (Pseudomonas aeruginosa [27]): 2 µg/mL (≈ 4.76 µM); MIC (Pseudomonas aeruginosa [28]): 0.12 µg/mL (≈ 0.285 µM); urinary bactericidal titer (Escherichia coli [29]): 16400 reciprocal titer; urinary bactericidal titer (Escherichia coli [30]): 65500 reciprocal titer
2 | C[C@H]1COc2c(N3CCN(C)CC3)c(F)cc3c(=O)c(C(=O)O)cn1c23.C[C@H]1COc2c(N3CCN(C)CC3)c(F)cc3c(=O)c(C(=O)O)cn1c23.O [LEVOFLOXACIN] | 40 h | 2 reciprocal titer | 0 reciprocal titer | 8 reciprocal titer | 3 titer | 48 h | 4 reciprocal titer | 0.5 h | 1 reciprocal titer | 2.5 reciprocal titer | 0 reciprocal titer | 3 titer | 8 reciprocal titer | 128 titer | 2 titer | 0 reciprocal titer | 8 titer | 4 titer | 8 reciprocal titer | 0 reciprocal titer | Time (Escherichia coli [10]): 0.5 h; urinary bactericidal titer (Enterococcus faecalis [31]): 0 reciprocal titer; urinary bactericidal titer (Pseudomonas aeruginosa [25]): 16 reciprocal titer; MIC (Enterococcus faecalis [26]): 1 µg/mL; MIC (Pseudomonas aeruginosa [27]): 16 µg/mL; MIC (Pseudomonas aeruginosa [28]): 0.25 µg/mL; urinary bactericidal titer (Escherichia coli [32]): 2048 reciprocal titer; urinary bactericidal titer (Escherichia coli [33]): 8192 reciprocal titer; urinary bactericidal titer (Escherichia coli [34]): 2048 reciprocal titer
